This is an account of results in ChEMBL document CHEMBL4354804, “Discovery of a New Isoxazole-3-hydroxamate-Based Histone Deacetylase 6 Inhibitor SS-208 with Antitumor Activity in Syngeneic Melanoma Mouse Models” (J Med Chem, 2019).

For data set [1], the target named is T1, Protein deacetylase HDAC6 (Homo sapiens, UniProt Q9UBN7).
T1 sequence (Q9UBN7 whole entry): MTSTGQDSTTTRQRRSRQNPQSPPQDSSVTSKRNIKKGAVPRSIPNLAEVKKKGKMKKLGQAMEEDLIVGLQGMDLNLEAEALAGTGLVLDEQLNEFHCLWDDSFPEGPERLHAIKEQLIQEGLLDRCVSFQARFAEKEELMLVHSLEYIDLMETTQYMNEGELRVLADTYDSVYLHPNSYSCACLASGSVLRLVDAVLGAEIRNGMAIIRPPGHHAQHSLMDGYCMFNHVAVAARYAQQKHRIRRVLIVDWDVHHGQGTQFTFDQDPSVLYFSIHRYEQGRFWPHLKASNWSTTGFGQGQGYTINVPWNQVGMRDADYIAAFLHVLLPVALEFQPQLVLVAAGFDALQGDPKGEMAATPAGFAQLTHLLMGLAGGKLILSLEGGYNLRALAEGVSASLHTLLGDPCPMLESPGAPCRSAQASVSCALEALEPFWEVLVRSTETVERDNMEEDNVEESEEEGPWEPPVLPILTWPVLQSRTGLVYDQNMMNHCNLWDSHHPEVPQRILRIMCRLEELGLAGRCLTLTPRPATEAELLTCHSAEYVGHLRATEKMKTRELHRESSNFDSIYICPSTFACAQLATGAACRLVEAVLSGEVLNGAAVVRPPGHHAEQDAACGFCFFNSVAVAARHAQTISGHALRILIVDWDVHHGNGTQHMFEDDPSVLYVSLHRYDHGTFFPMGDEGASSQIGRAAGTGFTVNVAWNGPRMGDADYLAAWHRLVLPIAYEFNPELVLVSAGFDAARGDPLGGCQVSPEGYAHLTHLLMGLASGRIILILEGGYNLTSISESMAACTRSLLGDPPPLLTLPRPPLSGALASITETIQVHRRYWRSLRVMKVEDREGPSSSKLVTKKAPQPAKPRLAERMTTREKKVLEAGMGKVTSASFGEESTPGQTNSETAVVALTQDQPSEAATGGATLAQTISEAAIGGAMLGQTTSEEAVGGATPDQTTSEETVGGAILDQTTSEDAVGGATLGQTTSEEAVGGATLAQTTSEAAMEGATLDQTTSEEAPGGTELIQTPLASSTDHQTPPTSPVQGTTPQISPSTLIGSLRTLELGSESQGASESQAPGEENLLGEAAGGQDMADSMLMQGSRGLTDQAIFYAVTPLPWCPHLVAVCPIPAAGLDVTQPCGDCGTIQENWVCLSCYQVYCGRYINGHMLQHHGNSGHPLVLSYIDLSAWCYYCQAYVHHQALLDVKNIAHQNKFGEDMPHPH
As to the kind of experiment: Inhibition of recombinant N-terminal GST-tagged human HDAC6 (1 to 1215 residues) expressed in baculovirus infected sf9 insect cells using p53 (379 to 382 residues) derived fluorogenic peptide RHKKAc as substrate preincubated for 5 to 10 mins followed by substrate addition and further incubated for 2 hrs by fluorescence assay.

The species named for data set [2] is Homo sapiens. The data set can be described thus: Selectivity index, ratio of IC50 for recombinant full length C-terminal His/FLAG tagged human HDAC1 (1 to 482 residues) expressed in baculovirus infected sf9 insect cells using p53 (379 to 382 residues) derived fluorogenic peptide RHKKAc as substrate preincubated for 5 to 10 mins followed by ….
A further data set deals with Histone deacetylase 1 (Homo sapiens, UniProt Q13547). As to the kind of experiment: Inhibition of recombinant full length C-terminal His/FLAG tagged human HDAC1 (1 to 482 residues) expressed in baculovirus infected sf9 insect cells using p53 (379 to 382 residues) derived fluorogenic peptide RHKKAc as substrate preincubated for 5 to 10 mins followed by substrate addition and further incubated for 2 hrs by fluorescence assay.

For another data set, the system named is 5637. As to the kind of experiment: Induction of cell death in human 5637 cells at 0.1 to 25 uM. The class given is cell-based. The settings on record: human, 5637, 25 µM.
The subject of another data set is T-24. As to the kind of experiment: Induction of cell death in human T24 cells at 0.1 to 25 uM. The class given is cell-based. The settings on record: t-24, 25 µM.
Data set [3] can be described thus: Induction of cell death in mouse SM1 cells at 0.1 to 25 uM. The data set is classed as cell-based.
The nature of data set [4]: Cytotoxicity against mouse SM1 cells at 0.1 to 25 uM by ApoTox-Glo triplex assay. The data set is classed as cell-based. The method, boiled down:
(§1)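 SM1 cells treated with HDAC inhibitors, with pan-HDACi and assay controls on every plate. ApoTox-Glo triplex readout: viability fluorescence 400Ex/505Em, cytotoxicity fluorescence 485Ex/520Em, then caspase 3/7 reagent read by luminescence for apoptosis.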

The test system of the next data set is PC-3. As to the kind of experiment: Induction of cell death in human PC3 cells at 0.1 to 25 uM. The note with it: pc-3, 25 µM. The data set is classed as cell-based.
The nature of data set [5]: Effect on cell viability in mouse SM1 cells up to 10 uM by ApoTox-Glo triplex assay. The class given is cell-based. The method, boiled down:
as §1

Data set [6] can be described thus: Induction of apoptosis in mouse SM1 cells at 0.1 to 25 uM by caspase3/7 reagent based luminescence assay. The data set is classed as cell-based. The method, boiled down:
as §1

The species entered for data set [7] is Homo sapiens. As to the kind of experiment: Selectivity index, ratio of IC50 for recombinant human full length C-terminal His/FLAG-tagged HDAC1 expressed in baculovirus infected Sf9 insect cells using fluorogenic HDAC as substrate measured after 30 mins by fluorescence based analysis to IC50 for recombinant human full length C-terminal […] expressed in baculovirus infected Sf9 insect cells using fluorogenic HDAC as substrate measured after 30 mins by fluorescence based analysis.

The species named for data set [8] is Homo sapiens. The data set can be described thus: Selectivity index, ratio of IC50 for recombinant full length human HDAC1 expressed in Escherichia coli cells using Fluor de Lys as substrate preincubated for 15 mins followed by substrate addition for 60 mins by fluorescence assay to IC50 for recombinant full length human HDAC6 expressed in baculovirus infected sf9 insect cells using Fluor de Lys as substrate preincubated for 15 mins followed by substrate addition for 60 mins by fluorescence assay.

Data set [9] deals with T2, Protein deacetylase HDAC6 (Mus musculus) (UniProt Q9Z2V5).
T2 sequence (whole entry): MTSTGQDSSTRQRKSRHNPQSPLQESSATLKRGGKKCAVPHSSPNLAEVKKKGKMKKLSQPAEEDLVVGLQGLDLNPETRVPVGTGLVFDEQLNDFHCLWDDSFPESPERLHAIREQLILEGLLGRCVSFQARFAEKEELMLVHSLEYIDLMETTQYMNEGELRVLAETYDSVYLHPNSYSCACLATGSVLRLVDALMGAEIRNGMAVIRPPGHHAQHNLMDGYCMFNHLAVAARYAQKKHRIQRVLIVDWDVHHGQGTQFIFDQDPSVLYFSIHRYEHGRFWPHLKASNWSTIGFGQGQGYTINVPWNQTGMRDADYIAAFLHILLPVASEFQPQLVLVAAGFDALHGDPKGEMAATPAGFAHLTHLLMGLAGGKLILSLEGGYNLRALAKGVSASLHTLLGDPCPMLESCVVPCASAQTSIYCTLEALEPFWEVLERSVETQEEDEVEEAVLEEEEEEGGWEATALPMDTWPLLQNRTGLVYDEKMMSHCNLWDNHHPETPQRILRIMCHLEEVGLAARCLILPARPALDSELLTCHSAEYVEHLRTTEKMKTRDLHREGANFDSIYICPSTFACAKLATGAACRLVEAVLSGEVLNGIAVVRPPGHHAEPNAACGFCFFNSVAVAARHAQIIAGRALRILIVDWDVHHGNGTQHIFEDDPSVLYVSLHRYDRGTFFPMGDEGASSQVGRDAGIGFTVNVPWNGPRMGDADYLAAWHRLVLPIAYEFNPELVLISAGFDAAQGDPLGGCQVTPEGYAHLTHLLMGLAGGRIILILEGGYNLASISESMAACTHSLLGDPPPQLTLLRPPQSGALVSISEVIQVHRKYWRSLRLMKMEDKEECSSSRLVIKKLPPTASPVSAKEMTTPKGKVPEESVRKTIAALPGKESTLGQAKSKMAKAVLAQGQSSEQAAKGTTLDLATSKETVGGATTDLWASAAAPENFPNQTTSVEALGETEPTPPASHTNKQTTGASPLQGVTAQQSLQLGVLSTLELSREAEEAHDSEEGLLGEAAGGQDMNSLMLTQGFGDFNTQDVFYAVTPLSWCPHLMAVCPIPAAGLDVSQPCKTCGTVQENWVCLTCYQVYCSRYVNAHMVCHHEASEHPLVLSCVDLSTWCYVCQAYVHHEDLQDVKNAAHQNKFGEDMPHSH
The data set can be described thus: Inhibition of HDAC6 in mouse SM1 cells assessed as increase in acetylated alpha-tubulin level at 5 to 10 uM after 24 hrs by Western blot analysis. The data set is classed as cell-based.

In data set [10] the target is T1, Protein deacetylase HDAC6. The data set can be described thus: Inhibition of recombinant N-terminal GST-tagged human HDAC6 (1 to 1215 residues) expressed in baculovirus infected sf9 insect cells using RHK-K(Ac)-AMC as substrate after 90 mins by fluorescence assay.
The species named for data set [11] is Homo sapiens. The data set can be described thus: Selectivity index, ratio of IC50 for recombinant full length C-terminal His/FLAG tagged human HDAC1 (1 to 482 residues) expressed in baculovirus infected sf21 insect cells using RHK-K(Ac)-AMC as substrate after 60 mins by fluorescence assay to IC50 for recombinant N-terminal GST-tagged human HDAC6 (1 to 1215 residues) expressed in baculovirus infected sf9 insect cells using RHK-K(Ac)-AMC as substrate after 90 mins by fluorescence assay.

Active and inactive are the calls of the source. No cut-off for these calls is given here. A value given as a limit tells only on which side of the number the result lay.

Chain of Histone deacetylase 1 (Q13547 whole entry, the tested form may be a part): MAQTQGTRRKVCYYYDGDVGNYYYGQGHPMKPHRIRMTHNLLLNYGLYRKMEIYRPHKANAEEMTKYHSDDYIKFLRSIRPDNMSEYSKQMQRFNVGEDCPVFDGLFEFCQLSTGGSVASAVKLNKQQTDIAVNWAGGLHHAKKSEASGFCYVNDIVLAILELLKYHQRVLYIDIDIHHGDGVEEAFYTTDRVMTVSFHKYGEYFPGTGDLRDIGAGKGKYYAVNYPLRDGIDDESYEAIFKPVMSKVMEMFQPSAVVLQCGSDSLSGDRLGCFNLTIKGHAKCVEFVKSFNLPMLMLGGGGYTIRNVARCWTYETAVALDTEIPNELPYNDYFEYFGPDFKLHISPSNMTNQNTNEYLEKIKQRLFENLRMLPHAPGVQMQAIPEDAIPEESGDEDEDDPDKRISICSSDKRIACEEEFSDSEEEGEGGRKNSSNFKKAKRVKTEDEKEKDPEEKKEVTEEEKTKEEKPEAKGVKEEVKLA

Take `O=C(NO)c1cc(CCCCN2CCCc3cc(Cl)ccc32)on1`: the IC50 was determined as 690 nM in data set [1] and 11200 nM at Histone deacetylase 1. Moreover, the Ratio IC50 in the data set filed under Homo sapiens [2] worked out at 16.
With `CC(C)(C)OC(=O)Nc1ccc(-c2cc(C(=O)NCCCCCCC(=O)NO)no2)cc1`, at Histone deacetylase 1, the IC50 is 3.2 nM.
Take `CN1CCc2c(c3ccccc3n2Cc2ccc(C(=O)NO)cc2)C1` [TUBASTATIN A]: the Activity result (in the data set on 5637; with T-24; in data set [3]; in data set [4]; in the data set on PC-3; in data set [5]) was “Non-Toxic” throughout. The Activity entry in data set [6] is on record as “Non-Toxic”.
Take `O=C(NCCc1cc(C(=O)NO)no1)c1ccccc1`: the IC50 in [1] is 190 nM; at Histone deacetylase 1, greater than 30000 nM. Besides, in the data set filed under Homo sapiens [2], the Ratio IC50 was greater than 155.
With `O=C(NO)c1ccc(CN(CCO)C(=O)Cc2ccccc2)cc1`, the Ratio IC50 in the data set filed under Homo sapiens [7] worked out at 36.
For `O=C(NO)c1ccc(Cn2c3c(c4ccccc42)S(=O)(=O)CC3)cc1`, the Ratio IC50 in the data set listed under Homo sapiens [8] amounted to 1460.
For the compound `CCCCN(Cc1ccc(C(=O)NO)cc1)C(=O)Nc1ccccc1` [NEXTURASTAT A], the Activity result (in the data set on 5637; in the data set with T-24; in data set [3]; in data set [4]; with PC-3; in data set [5]) was “Non-Toxic” each time. In data set [6], the Activity result was “Non-Toxic”. The inhibition result in data set [9] is “Active”.
In the case of `O=C(NCCc1cc(C(=O)NO)no1)c1cccc(-c2ccccc2)c1`, the Ratio IC50 in the data set listed under Homo sapiens [2] was found to be 85.
On to `Cc1nc2ccccc2n1Cc1ccc(C(=O)NO)cc1F`, for which, in data set [10], the IC50 amounted to 0.81 nM. Also, the Ratio IC50 in the data set filed under Homo sapiens [11] turned out to be 11100.
Consider `O=C(NO)c1cc(CCCCN2c3ccc(Cl)cc3CCc3cc(Cl)ccc32)on1`, for which, in the data set filed under Homo sapiens [2], the Ratio IC50 was greater than 22. Also, the IC50 on Histone deacetylase 1 is greater than 30000 nM.
Turning to `O=C(NO)c1cc(CCCCn2ccc3cc(Cl)c(Cl)cc32)on1`, the IC50 is 4360 nM in [1] and greater than 30000 nM at Histone deacetylase 1. The Ratio IC50 in the data set listed under Homo sapiens [2] is greater than 7.
Consider `O=C(NO)c1cc(CCCCc2ccc(Cl)c(Cl)c2)on1`, for which the IC50 on Histone deacetylase 1 is greater than 30000 nM.
For the compound `O=C(NCCc1cc(C(=O)NO)no1)c1ccc2ccccc2c1`, the IC50 in data set [1] turned out to be 10 nM. Besides, the Ratio IC50 in the data set listed under Homo sapiens [2] worked out at 294.
In the case of `O=C(NO)c1cc(CCCOc2ccc(Cl)c(Cl)c2)on1`, the figures for the IC50 (in data set [1]; on Histone deacetylase 1) were 200 nM and greater than 30000 nM, respectively. The Ratio IC50 in the data set filed under Homo sapiens [2] was greater than 152.
On to `O=C(CCc1cc(C(=O)NO)no1)Nc1nc(-c2ccccc2)cs1`, for which the Ratio IC50 in the data set filed under Homo sapiens [2] amounted to 9.9.
Turning to `CC1(C)CCN(CCCCc2cc(C(=O)NO)no2)c2ccc(Cl)cc21`, the figures for the IC50 (in data set [1]; at Histone deacetylase 1) were 1990 nM and greater than 30000 nM, respectively. For the same compound, the Ratio IC50 in the data set listed under Homo sapiens [2] is greater than 15.
As to `CC(C)(C)OC(=O)Nc1ccc(-c2cc(C(=O)NCc3ccc(C(=O)NO)cc3)no2)cc1`, the Ratio IC50 in the data set filed under Homo sapiens [2] is 1320.
